Experimental data published in ChEMBL document CHEMBL1921709, “Synthesis and activity of new macrolones: conjugates between 6(7)-(2'-aminoethyl)-amino-1-cyclopropyl-3-carboxylic acid (2'-hydroxyethyl) amides and 4″-propenoyl-azithromycin” (2011).
Converted amounts (≈) assume the structure as drawn.

Key:
Assay type in all cases: functional
Staphylococcus aureus [1] = test: Antibacterial activity against erythromycin-sensitive Staphylococcus aureus ATCC 13709 by broth microdilution method
Method in brief: (§1)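 Broth microdilution following CLSI guidelines, using two-fold serial dilutions of compound. Bacteria were first grown on appropriate agar plates. Read-out is growth inhibition, reported as MIC.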

Streptococcus pneumoniae [2] = test: Antibacterial activity against erythromycin-sensitive Streptococcus pneumoniae SP 030 by broth microdilution method
Method in brief: (§2)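 Broth microdilution following CLSI guidelines, except that 5% horse serum replaced lysed blood in the Streptococcus medium. Two-fold serial dilutions of compound were used. Bacteria were first grown on appropriate agar plates. Read-out is growth inhibition, reported as MIC.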

Streptococcus pyogenes [3] = test: Antibacterial activity against erythromycin-sensitive Streptococcus pyogenes 3565 by broth microdilution method; method in brief: as §2
Staphylococcus aureus [4] = test: Antibacterial activity against efflux-mediated macrolide-resistant Staphylococcus aureus PK1 by broth microdilution method
Method in brief: (§3)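 Standard CLSI broth microdilution MIC test with automated double dilutions of compound. Bacteria were pre-grown on appropriate agar plates.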

Streptococcus pneumoniae [5] = test: Antibacterial activity against efflux-mediated macrolide-resistant Streptococcus pneumoniae Ci137 by broth microdilution method
Method in brief: (§4)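 CLSI broth microdilution MIC with automated double dilutions of compound. The medium was supplemented with 5% horse serum in place of lysed blood. Bacteria were pre-grown on appropriate agar plates.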

Streptococcus pyogenes [6] = test: Antibacterial activity against efflux-mediated macrolide-resistant Streptococcus pyogenes Finland 2 by broth microdilution method; method in brief: as §4
Staphylococcus aureus [7] = test: Antibacterial activity against inducible macrolide, lincosamide and streptogramin B-resistant Staphylococcus aureus 90256/97 by broth microdilution method; method in brief: as §3
Streptococcus pneumoniae [8] = test: Antibacterial activity against inducible macrolide-resistant, constitutive lincosamide and streptogramin-resistant Streptococcus pneumoniae 134 GR M by broth microdilution method; method in brief: as §4
Streptococcus pyogenes [9] = test: Antibacterial activity against inducible macrolide-lincosamide-streptogramin B resistant Streptococcus pyogenes Finland 11 by broth microdilution method; method in brief: as §4
Streptococcus pneumoniae [10] = test: Antibacterial activity against constitutive macrolide, lincosamide, streptogramin-resistant Streptococcus pneumoniae 58 spain by broth microdilution method; method in brief: as §4
Streptococcus pyogenes [11] = test: Antibacterial activity against constitutive macrolide, lincosamide, streptogramin-resistant Streptococcus pyogenes 166 GR-Micro by broth microdilution method; method in brief: as §4
Staphylococcus aureus [12] = test: Antibacterial activity against constitutive macrolide, lincosamide, streptogramin-resistant Staphylococcus aureus PK2 by broth microdilution method; method in brief: as §3
Haemophilus influenzae = test: Antibacterial activity against Haemophilus influenzae ATCC 49247 by broth microdilution method; method in brief: as §1
Moraxella catarrhalis = test: Antibacterial activity against Moraxella catarrhalis ATCC 23246 by broth microdilution method; method in brief: as §1

| SMILES | MIC (Staphylococcus aureus [1]) | MIC (Streptococcus pneumoniae [2]) | MIC (Streptococcus pyogenes [3]) | MIC (Staphylococcus aureus [4]) | MIC (Streptococcus pneumoniae [5]) | MIC (Streptococcus pyogenes [6]) | MIC (Staphylococcus aureus [7]) | MIC (Streptococcus pneumoniae [8]) | MIC (Streptococcus pyogenes [9]) | MIC (Streptococcus pneumoniae [10]) | MIC (Streptococcus pyogenes [11]) | MIC (Staphylococcus aureus [12]) | MIC (Haemophilus influenzae) | MIC (Moraxella catarrhalis) |
| --- | --- | --- | --- | --- | --- | --- | --- | --- | --- | --- | --- | --- | --- | --- |
| CC[C@H]1OC(=O)[C@H](C)[C@@H](O[C@H]2C[C@@](C)(OC)[C@@H](OC(=O)CCNCCNc3ccc4c(c3)c(=O)c(C(=O)NCCO)cn4C3CC3)[C@H](C)O2)[C@H](C)[C@@H](O[C@@H]2O[C@H](C)C[C@H](N(C)C)[C@H]2O)[C@](C)(O)C[C@@H](C)CN(C)[C@H](C)[C@@H](O)[C@]1(C)O | 4 mg/L (≈ 3.53 µM) | ≤ 0.125 mg/L | 0.25 mg/L (≈ 0.221 µM) | > 64 mg/L | 4 mg/L (≈ 3.53 µM) | 16 mg/L (≈ 14.1 µM) | > 64 mg/L | 32 mg/L (≈ 28.2 µM) | 4 mg/L (≈ 3.53 µM) | > 64 mg/L | > 64 mg/L | > 64 mg/L | 8 mg/L (≈ 7.06 µM) | 0.5 mg/L (≈ 0.441 µM) |
| COC(=O)c1cn(C2CC2)c2cc(Cl)c(NCCNC(=O)OC(C)(C)C)cc2c1=O | > 64 mg/L | > 64 mg/L | > 64 mg/L | > 64 mg/L | > 64 mg/L | > 64 mg/L | > 64 mg/L | > 64 mg/L | > 64 mg/L | > 64 mg/L | > 64 mg/L | > 64 mg/L | > 64 mg/L | > 64 mg/L |
| CC(C)(C)OC(=O)NCCNc1cc2c(=O)c(C(=O)NCCO)cn(C3CC3)c2cc1Cl | > 64 mg/L | 16 mg/L (≈ 34.4 µM) | 64 mg/L (≈ 138 µM) | > 64 mg/L | > 64 mg/L | > 64 mg/L | > 64 mg/L | > 64 mg/L | > 64 mg/L | > 64 mg/L | > 64 mg/L | > 64 mg/L | > 64 mg/L | 32 mg/L (≈ 68.8 µM) |
| CC[C@H]1OC(=O)[C@H](C)[C@@H](O[C@H]2C[C@@](C)(OC)[C@@H](OC(=O)CCN(C)CCNc3ccc4c(c3)c(=O)c(C(=O)NCCO)cn4C3CC3)[C@H](C)O2)[C@H](C)[C@@H](O[C@@H]2O[C@H](C)C[C@H](N(C)C)[C@H]2O)[C@](C)(O)C[C@@H](C)CN(C)[C@H](C)[C@@H](O)[C@]1(C)O | 2 mg/L (≈ 1.74 µM) | ≤ 0.125 mg/L | 0.25 mg/L (≈ 0.218 µM) | 64 mg/L (≈ 55.8 µM) | 1 mg/L (≈ 0.871 µM) | 4 mg/L (≈ 3.49 µM) | > 64 mg/L | 4 mg/L (≈ 3.49 µM) | 4 mg/L (≈ 3.49 µM) | > 64 mg/L | > 64 mg/L | > 64 mg/L | 4 mg/L (≈ 3.49 µM) | 1 mg/L (≈ 0.871 µM) |
| NCCNc1cc2c(=O)c(C(=O)NCCO)cn(C3CC3)c2cc1Cl | > 64 mg/L | 64 mg/L (≈ 175 µM) | > 64 mg/L | > 64 mg/L | > 64 mg/L | > 64 mg/L | > 64 mg/L | > 64 mg/L | > 64 mg/L | > 64 mg/L | > 64 mg/L | > 64 mg/L | > 64 mg/L | 64 mg/L (≈ 175 µM) |
| CC(C)(C)OC(=O)NCCNc1cc2c(cc1F)c(=O)c(C(=O)NCCO)cn2C1CC1 | 64 mg/L (≈ 143 µM) | 16 mg/L (≈ 35.7 µM) | 16 mg/L (≈ 35.7 µM) | > 64 mg/L | > 64 mg/L | > 64 mg/L | > 64 mg/L | > 64 mg/L | > 64 mg/L | > 64 mg/L | > 64 mg/L | > 64 mg/L | > 64 mg/L | 16 mg/L (≈ 35.7 µM) |
| NCCNc1cc2c(cc1F)c(=O)c(C(=O)NCCO)cn2C1CC1 | > 64 mg/L | > 64 mg/L | > 64 mg/L | > 64 mg/L | > 64 mg/L | > 64 mg/L | > 64 mg/L | > 64 mg/L | > 64 mg/L | > 64 mg/L | > 64 mg/L | > 64 mg/L | > 64 mg/L | > 64 mg/L |
| CC[C@H]1OC(=O)[C@H](C)[C@@H](O[C@H]2C[C@@](C)(OC)[C@@H](OC(=O)CCN(C)CCNc3cc4c(cc3F)c(=O)c(C(=O)NCCO)cn4C3CC3)[C@H](C)O2)[C@H](C)[C@@H](O[C@@H]2O[C@H](C)C[C@H](N(C)C)[C@H]2O)[C@](C)(O)C[C@@H](C)CN(C)[C@H](C)[C@@H](O)[C@]1(C)O | 16 mg/L (≈ 13.7 µM) | ≤ 0.125 mg/L | 0.5 mg/L (≈ 0.429 µM) | > 64 mg/L | 2 mg/L (≈ 1.72 µM) | 16 mg/L (≈ 13.7 µM) | > 64 mg/L | 16 mg/L (≈ 13.7 µM) | 16 mg/L (≈ 13.7 µM) | > 64 mg/L | > 64 mg/L | > 64 mg/L | 16 mg/L (≈ 13.7 µM) | 8 mg/L (≈ 6.86 µM) |
| CC[C@H]1OC(=O)[C@H](C)[C@@H](O[C@H]2C[C@@](C)(OC)[C@@H](OC(=O)CCN(C)CCNc3cc4c(=O)c(C(=O)NCCO)cn(C5CC5)c4cc3Cl)[C@H](C)O2)[C@H](C)[C@@H](O[C@@H]2O[C@H](C)C[C@H](N(C)C)[C@H]2O)[C@](C)(O)C[C@@H](C)CN(C)[C@H](C)[C@@H](O)[C@]1(C)O | 2 mg/L (≈ 1.69 µM) | ≤ 0.125 mg/L | ≤ 0.125 mg/L | 32 mg/L (≈ 27.1 µM) | 0.5 mg/L (≈ 0.423 µM) | 2 mg/L (≈ 1.69 µM) | > 64 mg/L | 4 mg/L (≈ 3.38 µM) | 2 mg/L (≈ 1.69 µM) | 32 mg/L (≈ 27.1 µM) | > 64 mg/L | > 64 mg/L | 4 mg/L (≈ 3.38 µM) | 1 mg/L (≈ 0.846 µM) |
| COC(=O)c1cn(C2CC2)c2cc(NCCNC(=O)OC(C)(C)C)c(F)cc2c1=O | > 64 mg/L | > 64 mg/L | > 64 mg/L | > 64 mg/L | > 64 mg/L | > 64 mg/L | > 64 mg/L | > 64 mg/L | > 64 mg/L | > 64 mg/L | > 64 mg/L | > 64 mg/L | > 64 mg/L | 8 mg/L (≈ 19.1 µM) |
| CC[C@H]1OC(=O)[C@H](C)[C@@H](O[C@H]2C[C@@](C)(OC)[C@@H](OC(=O)CCNCCNc3cc4c(=O)c(C(=O)NCCO)cn(C5CC5)c4cc3Cl)[C@H](C)O2)[C@H](C)[C@@H](O[C@@H]2O[C@H](C)C[C@H](N(C)C)[C@H]2O)[C@](C)(O)C[C@@H](C)CN(C)[C@H](C)[C@@H](O)[C@]1(C)O | 4 mg/L (≈ 3.43 µM) | ≤ 0.125 mg/L | ≤ 0.125 mg/L | > 64 mg/L | 2 mg/L (≈ 1.71 µM) | 4 mg/L (≈ 3.43 µM) | > 64 mg/L | 32 mg/L (≈ 27.4 µM) | 1 mg/L (≈ 0.856 µM) | 16 mg/L (≈ 13.7 µM) | 32 mg/L (≈ 27.4 µM) | > 64 mg/L | 4 mg/L (≈ 3.43 µM) | 0.5 mg/L (≈ 0.428 µM) |
| CC[C@H]1OC(=O)[C@H](C)[C@@H](O[C@H]2C[C@@](C)(OC)[C@@H](OC(=O)CCNCCNc3cc4c(cc3F)c(=O)c(C(=O)NCCO)cn4C3CC3)[C@H](C)O2)[C@H](C)[C@@H](O[C@@H]2O[C@H](C)C[C@H](N(C)C)[C@H]2O)[C@](C)(O)C[C@@H](C)CN(C)[C@H](C)[C@@H](O)[C@]1(C)O | 4 mg/L (≈ 3.47 µM) | ≤ 0.125 mg/L | ≤ 0.125 mg/L | > 64 mg/L | 4 mg/L (≈ 3.47 µM) | 16 mg/L (≈ 13.9 µM) | > 64 mg/L | 64 mg/L (≈ 55.6 µM) | 4 mg/L (≈ 3.47 µM) | 32 mg/L (≈ 27.8 µM) | > 64 mg/L | > 64 mg/L | 4 mg/L (≈ 3.47 µM) | 0.5 mg/L (≈ 0.434 µM) |
